Data from ChEMBL document CHEMBL1240474, “Pharmacological evaluation and characterizations of newly synthesized 1,2,4-triazoles” (2010).
In brackets after ≈: the same amount, converted by molar mass.

Columns and labels:
Type in all cases: functional
Escherichia coli = experiment: Antibacterial activity against Escherichia coli MTCC 443 by broth microdilution method
Method in brief: (§1)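 Serial dilutions in Mueller Hinton broth, drugs diluted in DMSO from a 2000 µg/ml stock, inoculum adjusted by turbidity to 10⁸ CFU/ml, ampicillin as reference. Primary screen at 500, 250 and 125 µg/ml; actives retested at 100 down to 1.5625 µg/ml. Incubated overnight at 37 °C.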

[1] = system: Mycobacterium tuberculosis; experiment: Antimycobacterial activity against Mycobacterium tuberculosis H37Rv after up to 28 days; details: 672 h
Method in brief: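 Lowenstein-Jensen agar dilution against M. tuberculosis H37Rv. Compounds were made up as 2000 µg/ml DMSO stocks and added to liquid L.J. medium at primary levels of 1000, 500 and 250 µg/ml and secondary levels of 200–3.25 µg/ml. The medium was inspissated, held 24 h at 37 °C, then streaked with bacilli from saline suspension. Growth was read at 12, 22 and 28 days against drug-free controls. MIC was the lowest concentration giving no colonies or fewer than 20.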

Aspergillus niger = experiment: Antifungal activity against Aspergillus niger MTCC 282 by broth microdilution method
Streptococcus pyogenes = experiment: Antibacterial activity against Streptococcus pyogenes MTCC 442 by broth microdilution method; method in brief: as §1
Aspergillus clavatus = experiment: Antifungal activity against Aspergillus clavatus MTCC 1323 by broth microdilution method
Pseudomonas aeruginosa = experiment: Antibacterial activity against Pseudomonas aeruginosa MTCC 2488 by broth microdilution method; method in brief: as §1
Candida albicans = experiment: Antifungal activity against Candida albicans MTCC 227 by broth microdilution method
[2] = system: Mycobacterium tuberculosis; experiment: Antimycobacterial activity against Mycobacterium tuberculosis H37Rv at MIC concentration after up to 28 days
Staphylococcus aureus = experiment: Antibacterial activity against Staphylococcus aureus MTCC 96 by broth microdilution method; method in brief: as §1

Row | Compound | MIC (Escherichia coli) [µg/mL] | MIC [1] [µg/mL] | MIC (Aspergillus niger) [µg/mL] | MIC (Streptococcus pyogenes) [µg/mL] | MIC (Aspergillus clavatus) [µg/mL] | MIC (Pseudomonas aeruginosa) [µg/mL] | MIC (Candida albicans) [µg/mL] | inhibition (INH) [2] [%] | MIC (Staphylococcus aureus) [µg/mL]
1 | NNc1nc2ccc([N+](=O)[O-])cc2s1 | 250 (≈ 1190 µM) | 250 (≈ 1190 µM) | 500 (≈ 2380 µM) | 500 (≈ 2380 µM) | 1000 (≈ 4760 µM) | 250 (≈ 1190 µM) | 500 (≈ 2380 µM) | 99 | 500 (≈ 2380 µM)
2 | Cc1ccc(-c2nnc(-c3cccnc3)n2Nc2nc3ccc(F)cc3s2)cc1 | 250 (≈ 621 µM) | 200 (≈ 497 µM) | 500 (≈ 1240 µM) | 100 (≈ 248 µM) | 250 (≈ 621 µM) | 250 (≈ 621 µM) | 500 (≈ 1240 µM) | 98 | 125 (≈ 311 µM)
3 | Cc1ccc(-c2nnc(-c3cccnc3)n2Nc2nc3c([N+](=O)[O-])cccc3s2)cc1 | 12.5 (≈ 29.1 µM) | 50 (≈ 116 µM) | 500 (≈ 1160 µM) | 250 (≈ 582 µM) | 500 (≈ 1160 µM) | 25 (≈ 58.2 µM) | 1000 (≈ 2330 µM) | 99 | 500 (≈ 1160 µM)
4 | Cc1ccc(-c2nnc(-c3cccnc3)n2Nc2nc3ccc(C)cc3s2)cc1 | 125 (≈ 314 µM) | 50 (≈ 125 µM) | 1000 (≈ 2510 µM) | 100 (≈ 251 µM) | > 1000 | 250 (≈ 627 µM) | 500 (≈ 1250 µM) | 99 | 100 (≈ 251 µM)
5 | Cc1ccc(-c2nnc(-c3cccnc3)n2Nc2nc3c(Cl)cccc3s2)cc1 | 125 (≈ 298 µM) | 25 (≈ 59.7 µM) | > 1000 | 500 (≈ 1190 µM) | 1000 (≈ 2390 µM) | 500 (≈ 1190 µM) | 500 (≈ 1190 µM) | 99 | 250 (≈ 597 µM)
6 | NNc1nc2ccc(Cl)cc2s1 | 100 (≈ 501 µM) | 200 (≈ 1000 µM) | 200 (≈ 1000 µM) | 500 (≈ 2500 µM) | 250 (≈ 1250 µM) | 125 (≈ 626 µM) | 250 (≈ 1250 µM) | 99 | 500 (≈ 2500 µM)
7 | Cc1ccc(-c2nnc(-c3cccnc3)n2Nc2nc3ccc(Cl)cc3s2)cc1 | 250 (≈ 597 µM) | 100 (≈ 239 µM) | 500 (≈ 1190 µM) | 500 (≈ 1190 µM) | 250 (≈ 597 µM) | 125 (≈ 298 µM) | 500 (≈ 1190 µM) | 99 | 500 (≈ 1190 µM)
8 | Cc1ccc2nc(NN)sc2c1 | 100 (≈ 558 µM) | 1000 (≈ 5580 µM) | 1000 (≈ 5580 µM) | 250 (≈ 1390 µM) | > 1000 | 500 (≈ 2790 µM) | 250 (≈ 1390 µM) | 98 | 250 (≈ 1390 µM)
9 | CC1(C)S[C@@H]2[C@H](NC(=O)[C@H](N)c3ccccc3)C(=O)N2[C@H]1C(=O)O [AMPICILLIN] | 100 (≈ 286 µM) | – | – | 100 (≈ 286 µM) | – | 100 (≈ 286 µM) | – | – | 250 (≈ 715 µM)
10 | Cc1ccc(-c2nnc(-c3cccnc3)n2Nc2nc3ccc([N+](=O)[O-])cc3s2)cc1 | 100 (≈ 233 µM) | 200 (≈ 466 µM) | 500 (≈ 1160 µM) | 125 (≈ 291 µM) | 500 (≈ 1160 µM) | 200 (≈ 466 µM) | 500 (≈ 1160 µM) | 98 | 250 (≈ 582 µM)
11 | NNc1nc2ccc(Br)cc2s1 | 500 (≈ 2050 µM) | 500 (≈ 2050 µM) | 500 (≈ 2050 µM) | 500 (≈ 2050 µM) | 500 (≈ 2050 µM) | 500 (≈ 2050 µM) | 500 (≈ 2050 µM) | 97 | 250 (≈ 1020 µM)
12 | Cc1ccc(-c2nnc(-c3cccnc3)n2Nc2nc3cc(Cl)c(Cl)cc3s2)cc1 | 100 (≈ 221 µM) | 100 (≈ 221 µM) | 500 (≈ 1100 µM) | 500 (≈ 1100 µM) | 250 (≈ 551 µM) | 500 (≈ 1100 µM) | 200 (≈ 441 µM) | 99 | 250 (≈ 551 µM)
13 | Cc1ccc(-c2nnc(-c3cccnc3)n2Nc2nc3ccc(Br)cc3s2)cc1 | 100 (≈ 216 µM) | 50 (≈ 108 µM) | 500 (≈ 1080 µM) | 125 (≈ 270 µM) | 1000 (≈ 2160 µM) | 100 (≈ 216 µM) | 1000 (≈ 2160 µM) | 99 | 125 (≈ 270 µM)
14 | NNc1nc2c(Cl)cccc2s1 | 250 (≈ 1250 µM) | 100 (≈ 501 µM) | 500 (≈ 2500 µM) | 500 (≈ 2500 µM) | 500 (≈ 2500 µM) | 250 (≈ 1250 µM) | 1000 (≈ 5010 µM) | 99 | 500 (≈ 2500 µM)
15 | NNc1nc2ccc(F)cc2s1 | 250 (≈ 1360 µM) | 250 (≈ 1360 µM) | > 1000 | 250 (≈ 1360 µM) | > 1000 | 250 (≈ 1360 µM) | 250 (≈ 1360 µM) | 98 | 500 (≈ 2730 µM)
16 | CO[C@H]1/C=C/O[C@@]2(C)Oc3c(C)c(O)c4c(O)c(c(/C=N/N5CCN(C)CC5)c(O)c4c3C2=O)NC(=O)/C(C)=C\C=C\[C@H](C)[C@H](O)[C@@H](C)[C@@H](O)[C@@H](C)[C@H](OC(C)=O)[C@@H]1C [RIFAMPIN] | – | 40 (≈ 48.6 µM) | – | – | – | – | – | 98 | –
17 | COc1ccc2nc(NN)sc2c1 | 62.5 (≈ 320 µM) | 50 (≈ 256 µM) | 500 (≈ 2560 µM) | 250 (≈ 1280 µM) | 250 (≈ 1280 µM) | 125 (≈ 640 µM) | 500 (≈ 2560 µM) | 99 | 200 (≈ 1020 µM)
18 | COc1ccc2nc(Nn3c(-c4ccc(C)cc4)nnc3-c3cccnc3)sc2c1 | 250 (≈ 603 µM) | 62.5 (≈ 151 µM) | 500 (≈ 1210 µM) | 250 (≈ 603 µM) | 1000 (≈ 2410 µM) | 125 (≈ 302 µM) | 250 (≈ 603 µM) | 99 | 250 (≈ 603 µM)
19 | Cc1cccc2sc(NN)nc12 | 250 (≈ 1390 µM) | 500 (≈ 2790 µM) | 250 (≈ 1390 µM) | 500 (≈ 2790 µM) | 200 (≈ 1120 µM) | 250 (≈ 1390 µM) | 500 (≈ 2790 µM) | 98 | 500 (≈ 2790 µM)
20 | NNc1nc2c([N+](=O)[O-])cccc2s1 | 500 (≈ 2380 µM) | 500 (≈ 2380 µM) | 250 (≈ 1190 µM) | 250 (≈ 1190 µM) | 200 (≈ 951 µM) | 250 (≈ 1190 µM) | 200 (≈ 951 µM) | 98 | 500 (≈ 2380 µM)
21 | Cc1ccc(-c2nnc(-c3cccnc3)n2Nc2nc3c(C)cccc3s2)cc1 | 250 (≈ 627 µM) | 500 (≈ 1250 µM) | 250 (≈ 627 µM) | 250 (≈ 627 µM) | 200 (≈ 502 µM) | 500 (≈ 1250 µM) | 100 (≈ 251 µM) | 98 | 500 (≈ 1250 µM)
22 | COC1=CC(=O)C[C@@H](C)[C@]12Oc1c(Cl)c(OC)cc(OC)c1C2=O [GRISEOFULVIN] | – | – | 100 (≈ 283 µM) | – | 100 (≈ 283 µM) | – | 500 (≈ 1420 µM) | – | –
23 | NNc1nc2cc(Cl)c(Cl)cc2s1 | 100 (≈ 427 µM) | 250 (≈ 1070 µM) | 500 (≈ 2140 µM) | 500 (≈ 2140 µM) | 1000 (≈ 4270 µM) | 125 (≈ 534 µM) | 500 (≈ 2140 µM) | 99 | 250 (≈ 1070 µM)
24 | Cc1ccc(-c2nnc(-c3cccnc3)o2)cc1 | 250 (≈ 1050 µM) | 500 (≈ 2110 µM) | 500 (≈ 2110 µM) | 250 (≈ 1050 µM) | 500 (≈ 2110 µM) | 100 (≈ 421 µM) | 1000 (≈ 4210 µM) | 98 | 100 (≈ 421 µM)
